The target in experiment [1] is Endothelial PAS domain-containing protein 1 (Homo sapiens, UniProt Q99814). As to the kind of experiment: Inhibition of HIF-2alpha activity in human 786-O cells by luciferase assay. The experiment is classed as cell-based. A digest of the protocol:
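Cells seeded at 5000 per well and allowed to attach overnight, then exposed to test samples or controls the next day. Incubation lasted one day so the HIF-2 signal could drop. Luciferin was then added to the cells and the luciferase signal read.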

A short description of experiment [2]: Cytotoxicity against human 786-O cells by XTT assay. The note with it: 786-0. The experiment is classed as functional, cell-based. For orientation: Tetrazolium dyes change colour on reduction, which living cells bring about.

Chain of Endothelial PAS domain-containing protein 1 (Q99814 whole entry, the tested form may be a part): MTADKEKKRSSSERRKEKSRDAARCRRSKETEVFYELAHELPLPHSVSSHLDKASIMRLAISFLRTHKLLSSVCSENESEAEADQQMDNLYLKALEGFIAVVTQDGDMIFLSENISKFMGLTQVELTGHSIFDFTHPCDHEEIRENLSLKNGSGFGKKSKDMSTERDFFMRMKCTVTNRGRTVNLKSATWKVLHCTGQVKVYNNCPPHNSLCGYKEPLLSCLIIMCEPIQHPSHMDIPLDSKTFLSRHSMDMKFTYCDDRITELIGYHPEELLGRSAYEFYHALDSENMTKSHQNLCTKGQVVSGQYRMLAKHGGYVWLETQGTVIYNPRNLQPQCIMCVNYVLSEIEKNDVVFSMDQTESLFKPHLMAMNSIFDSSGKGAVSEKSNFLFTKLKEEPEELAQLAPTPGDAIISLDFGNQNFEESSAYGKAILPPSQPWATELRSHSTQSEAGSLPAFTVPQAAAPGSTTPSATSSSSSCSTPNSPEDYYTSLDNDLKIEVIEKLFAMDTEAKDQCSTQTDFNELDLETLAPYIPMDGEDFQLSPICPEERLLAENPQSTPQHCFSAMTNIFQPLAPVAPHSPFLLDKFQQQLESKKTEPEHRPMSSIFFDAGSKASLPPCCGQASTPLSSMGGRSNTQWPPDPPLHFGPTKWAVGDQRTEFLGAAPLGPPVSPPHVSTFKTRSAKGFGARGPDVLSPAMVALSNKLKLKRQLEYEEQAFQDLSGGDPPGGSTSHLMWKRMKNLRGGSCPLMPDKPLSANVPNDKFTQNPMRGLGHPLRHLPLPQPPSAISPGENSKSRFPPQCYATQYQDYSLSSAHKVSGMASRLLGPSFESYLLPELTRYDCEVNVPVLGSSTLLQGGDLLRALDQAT

Usually EC50 stands for the concentration needed to bring the measured effect to its halfway point. One may read the IC50 as the concentration that inhibits the measured activity by half. Turning to `C/C1=C\C=C(\C(C)C)CCC2=CCC[C@](C)(OC2=O)[C@H](O)CC1`, the EC50 entry in experiment [1] is listed as “Not Active”. Further, the 50% inhibitory concentration (IC50) entry in experiment [2] is “Not Active”.

`C=C(C)[C@@H]1CC(=O)/C(C)=C/CC/C(C)=C/CC[C@]2(C)O[C@@H]2C1`: in experiment [1] (read-out: EC50), the EC50 was found to be 108 µM. Moreover, the IC50 in experiment [2] (Homo sapiens, read-out: IC50) was 147 µM.

On to `CC1=C2CC/C(C)=C/CC[C@]3(C)O[C@@H]3CC/C(C)=C/[C@H]2OC1`, for which, in experiment [1] (read-out: EC50), the EC50 came to 183 µM. Further, the IC50 in experiment [2] (Homo sapiens, read-out: IC50) came to 291 µM.

On to `C/C1=C\CC[C@]2(C)O[C@@H]2CC/C(C)=C/C=C(/C(C)(C)O)CC1`, for which the EC50 result in experiment [1] is “Not Active”. Besides, the half-maximal inhibitory concentration (IC50) entry in experiment [2] was “Not Active”.

For the compound `C=C1CC/C=C(/C)CC[C@@H]2C([C@@H](OC(C)=O)[C@H](C=C(C)C)OC(C)=O)=CO[C@H](OC(C)=O)[C@@H]12`, the EC50 in experiment [1] (read-out: EC50) came to 3.4 µM. Besides, the half-maximal inhibitory concentration (IC50) in experiment [2] (Homo sapiens, read-out: IC50) came to 5.2 µM.

Regarding `C=C1C[C@@H](O)/C=C(/C)CC[C@@H]2C([C@@H](OC(C)=O)[C@H](C=C(C)C)OC(C)=O)=CO[C@H](OC(C)=O)[C@@H]12`, in experiment [1] (read-out: EC50), the EC50 came out at 6.2 µM. Further, in experiment [2] (Homo sapiens, read-out: IC50), the IC50 stood at 26.3 µM.

Regarding `C=C1CC[C@H](OO)C(=C)CC[C@@H]2C([C@@H](OC(C)=O)[C@H](C=C(C)C)OC(C)=O)=CO[C@H](OC(C)=O)[C@@H]12`, the EC50 in experiment [1] (read-out: EC50) was found to be 11.8 µM. In addition, the IC50 in experiment [2] (Homo sapiens, read-out: IC50) stood at 14.2 µM.

Turning to `C=C(C)/C1=C/C=C(\C)CC[C@@H](O)[C@]2(C)CCC=C(CC1)C(=O)O2` (relative stereo), in experiment [1], the EC50 result is “Not Active”. Moreover, in experiment [2], the half-maximal inhibitory concentration (IC50) result was “Not Active”.

On to `COC(C)(C)/C1=C/C=C(\C)CC[C@H]2O[C@@]2(C)CC/C=C(\C)CC1` (relative stereo), for which the EC50 in experiment [1] (read-out: EC50) amounted to 149 µM. For the same compound, the IC50 in experiment [2] (Homo sapiens, read-out: IC50) was 134 µM.

(Values after ChEMBL document CHEMBL1759877, “Identification and evaluation of soft coral diterpenes as inhibitors of HIF-2α induced gene expression” (Bioorg Med Chem Lett, 2011).)
